Results taken from ChEMBL document CHEMBL1141590, “Development of peptidomimetics with a vinyl sulfone warhead as irreversible falcipain-2 inhibitors” (J Med Chem, 2008).

Key:
Cathepsin B = Cathepsin B (Homo sapiens, UniProt P07858); experiment: Inhibition of human cathepsin B
In short: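 Cathepsin B continuous progress-curve assay with Cbz-Phe-Arg-AMC at 80 µM; Kiapp corrected to zero substrate using Km 150 µM to give Kinac. Two independent runs, each in duplicate.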

Procathepsin L = Procathepsin L (Homo sapiens, UniProt P07711); experiment: Inhibition of human cathepsin L
In short: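 Cathepsin L continuous progress-curve assay with Cbz-Phe-Arg-AMC at 5 µM; Kiapp corrected to zero substrate using Km 6.5 µM to give Kinac. Two independent runs, each in duplicate.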

Falcipain 2 = biological target: T1, Falcipain 2 (Plasmodium falciparum, UniProt Q9N6S8); experiment: (§1) Inhibition of Plasmodium falciparum recombinant falcipain-2
T1 sequence (Q9N6S8 whole entry): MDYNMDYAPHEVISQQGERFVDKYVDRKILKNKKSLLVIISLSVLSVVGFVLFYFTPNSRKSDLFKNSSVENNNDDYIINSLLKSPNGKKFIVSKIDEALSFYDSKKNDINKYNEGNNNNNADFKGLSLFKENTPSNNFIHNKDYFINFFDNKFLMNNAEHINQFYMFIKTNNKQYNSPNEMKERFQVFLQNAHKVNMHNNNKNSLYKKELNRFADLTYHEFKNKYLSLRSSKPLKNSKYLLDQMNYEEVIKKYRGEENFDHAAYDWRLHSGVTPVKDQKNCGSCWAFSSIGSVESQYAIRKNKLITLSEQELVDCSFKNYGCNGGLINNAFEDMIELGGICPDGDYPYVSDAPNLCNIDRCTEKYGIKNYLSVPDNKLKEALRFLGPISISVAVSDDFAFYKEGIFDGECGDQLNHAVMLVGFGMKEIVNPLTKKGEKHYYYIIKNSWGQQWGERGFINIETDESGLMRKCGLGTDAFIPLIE
In short: (§2)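 Recombinant FP-2 in 100 mM sodium acetate pH 5.5, 10 mM DTT; Cbz-Phe-Arg-AMC 32 µM, fluorescence (ex 365/em 460 nm) monitored continuously 20 min at room temperature. Seven inhibitor levels within 0–10 µM; kobs from progress-curve fits, hyperbolic fit gave kinac and Kiapp, corrected with Km 21.5 µM; k2nd = kinac/Kinac. Two independent runs, each in duplicate.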

[1] = biological target: T2, Falcipain 2 (Plasmodium falciparum) (UniProt Q9N6S8); experiment: as §1; in short: as §2
T2 sequence (whole entry): T1 sequence (Q9N6S8 whole entry)

Plasmodium falciparum = experiment: Antiplasmodial activity against Plasmodium falciparum 3D7 after 72 hrs in Malstat assay; type: functional, organism-based; settings: 3D7, 72 h
In short: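 Synchronized ring-stage P. falciparum 3D7 plated at 1% parasitemia with compounds (in DMSO) at 1 nM–100 µM; 0.5% v/v DMSO alone as negative control. Cultured in vitro 72 h, then viability read by Malstat assay (parasite lactate dehydrogenase activity); dose-dependent effect quantified.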

SMILES | Ki (Cathepsin B) [µM] | Kinact (Cathepsin B) [min⁻¹] | Ki (Procathepsin L) [µM] | Kinact (Procathepsin L) [min⁻¹] | Ki (Falcipain 2) [µM] | Kinact [1] [min⁻¹] | IC50 (Plasmodium falciparum) [µM] | IC50 (Falcipain 2) [µM]
CCS(=O)(=O)/C=C/[C@H](CCc1ccccc1)NC(=O)CN1C(=O)[C@@H](COC(=O)Nc2ccc(Cl)cc2C(F)(F)F)N=C(c2ccccc2)c2ccccc21 | 4.4 | 0.045 | 13.5 | 0.1 | 0.32 | 0.1 | 9.1 | –
CS(=O)(=O)/C=C/[C@H](CCc1ccccc1)NC(=O)CN1C(=O)[C@@H](COC(=O)Nc2ccc(Cl)cc2C(F)(F)F)N=C(c2ccccc2)c2ccccc21 | 14.5 | 0.064 | – | – | 0.39 | 0.16 | 55.4 | 8
CS(=O)(=O)/C=C/CNC(=O)CN1C(=O)[C@@H](COC(=O)Nc2ccc(Cl)cc2C(F)(F)F)N=C(c2ccccc2)c2ccccc21 | 11 | 0.048 | – | – | 0.37 | 0.059 | 18.1 | 8
O=C(CN1C(=O)[C@@H](COC(=O)Nc2ccc(Cl)cc2C(F)(F)F)N=C(c2ccccc2)c2ccccc21)N[C@H]1CC(=O)OC1O (some centres not stated) | – | – | – | – | – | – | – | 8
CC(C)C[C@H](NC(=O)[C@H]1O[C@@H]1C(=O)O)C(=O)NCCCCN=C(N)N [E-64] | – | – | – | – | 0.29 | 0.46 | 5.3 | –
COc1ccc(S(=O)(=O)/C=C/[C@H](CCc2ccccc2)NC(=O)CN2C(=O)[C@@H](COC(=O)Nc3ccc(Cl)cc3C(F)(F)F)N=C(c3ccccc3)c3ccccc32)cc1 | 3.3 | 0.045 | – | – | 0.053 | 0.034 | 59.6 | –
O=C(CN1C(=O)[C@@H](COC(=O)Nc2ccc(Cl)cc2C(F)(F)F)N=C(c2ccccc2)c2ccccc21)NC/C=C/S(=O)(=O)c1ccccc1 | 4.6 | 0.047 | 21.9 | 0.16 | 0.14 | 0.033 | 23.1 | 8
COc1ccc(S(=O)(=O)/C=C/CNC(=O)CN2C(=O)C(COC(=O)Nc3ccc(Cl)cc3C(F)(F)F)N=C(c3ccccc3)c3ccccc32)cc1 (configuration not stated) | 5.9 | 0.059 | 14 | 0.1 | 0.12 | 0.031 | > 100 | 8
O=C(CN1C(=O)[C@@H](COC(=O)Nc2ccc(Cl)cc2C(F)(F)F)N=C(c2ccccc2)c2ccccc21)N[C@H](/C=C/S(=O)(=O)c1ccccc1)CCc1ccccc1 | 3.1 | 0.039 | 7 | 0.12 | 0.6 | 0.11 | 9.2 | –
CCS(=O)(=O)/C=C/CNC(=O)CN1C(=O)[C@@H](COC(=O)Nc2ccc(Cl)cc2C(F)(F)F)N=C(c2ccccc2)c2ccccc21 | 4.3 | 0.039 | – | – | 0.11 | 0.027 | 56.6 | 8
